Results published in the array DNA melting data of Ke et al. (doi:10.1101/2024.01.08.574731).

Tests used:
[1] = folding enthalpy; higher = less favourable; fluorescence melt of hairpins on a sequencing array, two-state fit; conditions: sodium 0.088 M
Summary of the method: (§1)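 Folding enthalpy and melting temperature come from bootstrapped two-state fits to Cy3 fluorescence of library hairpins carrying annealed Cy3 and quencher oligos on a sequenced MiSeq flow cell. Imaging was done in 50 mM Na-HEPES pH 8.0, 25 mM NaCl, stepping by 2.5 °C up to 60 °C, and signals were normalised to pre-quench Cy3 and to control constructs. Results of four replicates were combined by inverse variance, and fitted temperatures were raised by 9.35 °C to match UV melts.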

[2] = melting temperature; fluorescence melt of hairpins on a sequencing array, two-state fit, raised by 9.35 °C to match UV melts; conditions: sodium 0.088 M
Summary of the method: as §1

Row | Sequence | folding enthalpy [1] | Tm [2]
1 | GCTTTGCGAAAGCTATGC ((.(.((....)).).)) | -12.6 kcal/mol | 45.6 °C
2 | GCTTTGGGAAACTAAAGC (((((.(....).))))) | -27.4 kcal/mol | 44.3 °C
3 | GCTTTGTCGAAAGACAGC (((..(((....)))))) | -12 kcal/mol | 35.3 °C
4 | GCTTTTCGAAAGAAAGC (((.(((....)))))) | -25.1 kcal/mol | 44.5 °C
5 | GCTTTTCGAAAGAATAGC (((.(((....))).))) | -29.3 kcal/mol | 44 °C
6 | GCTTTTGGAAACAAAAAC (.(((((....))))).) | -13.2 kcal/mol | 26.6 °C
7 | GCTTTTGGAAACAAGAGC (((.(((....))).))) | -20 kcal/mol | 41 °C
8 | GCTTTTTCGAAAGAAAGC (((..(((....)))))) | -17.7 kcal/mol | 34.4 °C
9 | GGAAAACCGAAAGGTTCC (((..(((....)))))) | -13.8 kcal/mol | 35.8 °C
10 | GGAAACACGAAAGTGTCC (((..(((....)))))) | -12.6 kcal/mol | 36.5 °C
11 | GGAAACCGAAAGGTGTCC (((.(((....))).))) | -31.1 kcal/mol | 52.4 °C
12 | GGAAACGCGAAAGCGTCC (((..(((....)))))) | -9.21 kcal/mol | 39.1 °C
13 | GGAAAGCCGAAAGGCTCC (((..(((....)))))) | -11.2 kcal/mol | 42.2 °C
14 | GGAAAGGCGAAAGCCTCC (((..(((....)))))) | -10.6 kcal/mol | 41.3 °C
15 | GGAACAGGAAACTGTTCC (((((((....))))))) | -35.9 kcal/mol | 60.6 °C
16 | GGAACCGAAAGGTATCC ((((((....))).))) | -18.2 kcal/mol | 40.8 °C
17 | GGAACCGAAAGGTCTCC ((((((....))).))) | -22.1 kcal/mol | 44.7 °C
18 | GGAACCGAAAGGTTTCC ((((((....))).))) | -18.5 kcal/mol | 53.8 °C
19 | GGAACCGGAAACGGTCCC ((.((((....)))).)) | -19.7 kcal/mol | 52.9 °C
20 | GGAACGGAAACGTTCC ((((((....)))))) | -40.4 kcal/mol | 64.2 °C
21 | GGAACTCCGAAAGGATCC (((..(((....)))))) | -7.77 kcal/mol | 27 °C
22 | GGAAGACGAAAGTCCTCC (((.(((....))).))) | -21.4 kcal/mol | 43 °C
23 | GGAAGAGGAAACTCTTCC (((((((....))))))) | -42.1 kcal/mol | 58.2 °C

Row | Sequence | folding enthalpy [1] | Tm [2]
24 | GGAAGATCGAAAGATTCC (((..(((....)))))) | -13.4 kcal/mol | 29.8 °C
25 | GGAAGCCGAAAGGCTCC (((.(((....)))))) | -15.7 kcal/mol | 56 °C
26 | GGAAGCGAAAGCTTTCC ((((((....))).))) | -30.2 kcal/mol | 50.1 °C
27 | GGAAGCGAAAGCTTTTCC ((((((....)))..))) | -12.2 kcal/mol | 33.4 °C
28 | GGAAGCGGAAACGCTTTC (.(((((....))))).) | -21.2 kcal/mol | 53.7 °C
29 | GGAAGCGGAAACGTTTCC ((((.((....)).)))) | -39.7 kcal/mol | 49.8 °C
30 | GGAAGGGAAACCTTCC ((((((....)))))) | -38 kcal/mol | 55.2 °C
31 | GGAAGTCGAAAGACCTCC (((.(((....))).))) | -27.1 kcal/mol | 43.3 °C
32 | GGAAGTCGAAAGACTCC (((.(((....)))))) | -17.9 kcal/mol | 53 °C
33 | GGAAGTGGAAACACTCCC ((.((((....)))).)) | -23 kcal/mol | 42.7 °C
34 | GGAAGTGGAAACGTTTCC ((((..(....)..)))) | -13.3 kcal/mol | 37.6 °C
35 | GGAATACGAAAGTAGTCC (((.(((....))).))) | -33.9 kcal/mol | 51.8 °C
36 | GGAATAGGAAACCATTCC (((((.(....).))))) | -25.7 kcal/mol | 34.3 °C
37 | GGAATCCCGAAAGGGTCC (((..(((....)))))) | -13.2 kcal/mol | 33 °C
38 | GGAATCCGAAAGGACTCC (((.(((....))).))) | -26.2 kcal/mol | 46.3 °C
39 | GGAATCCGAAAGGATCC (((.(((....)))))) | -19.6 kcal/mol | 50 °C
40 | GGAATCGAAAGATGATCC ((((((....)))..))) | -17.8 kcal/mol | 29 °C
41 | GGAATCGAAAGATTCC ((((((....)))))) | -32.3 kcal/mol | 64.3 °C
42 | GGAATGCCGAAAGGCTCC (((..(((....)))))) | -10.2 kcal/mol | 34.5 °C
43 | GGAATGCGAAAGCAATCC (((.(((....))).))) | -25.6 kcal/mol | 50.9 °C
44 | GGAATGCGAAAGCAGTCC (((.(((....))).))) | -36.6 kcal/mol | 61.2 °C
45 | GGAATGGGAAACTGTTCC ((((..(....)..)))) | -25.8 kcal/mol | 35 °C
46 | GGAATTCGAAAGAATCC (((.(((....)))))) | -20.9 kcal/mol | 39 °C

Row | Sequence | folding enthalpy [1] | Tm [2]
47 | GGAATTGAAAAATTCC ((((((....)))))) | -28.9 kcal/mol | 48 °C
48 | GGAATTGGAAACAATTCC (((((((....))))))) | -45.1 kcal/mol | 56.3 °C
49 | GGACAACGAAAGTTTTCC (((.(((....))).))) | -29.2 kcal/mol | 41.2 °C
50 | GGACAAGGAAACTTGTCC (((((((....))))))) | -45 kcal/mol | 61 °C
51 | GGACACGAAAGTGCATCC ((((((....)))..))) | -11.8 kcal/mol | 32.7 °C
52 | GGACACGAAAGTGCCTCC ((((((....)))..))) | -16.7 kcal/mol | 42.1 °C
53 | GGACACGAAAGTGGATCC ((((((....)))..))) | -15.6 kcal/mol | 40.3 °C
54 | GGACACGGAAACGCGTCC ((((.((....)).)))) | -46.4 kcal/mol | 54.6 °C
55 | GGACACGGAAACGTATCC (((.(((....))).))) | -27.4 kcal/mol | 40.9 °C
56 | GGACACGGAAACGTGTTC (.(((((....))))).) | -24.8 kcal/mol | 54.9 °C
57 | GGACAGGCGAAAGCCTCC (((..(((....)))))) | -9.93 kcal/mol | 31.1 °C
58 | GGACAGGGAAACTTGTCC (((((.(....).))))) | -37.1 kcal/mol | 49 °C
59 | GGACCAGGAAACTGACCC ((..(((....)))..)) | -10.6 kcal/mol | 23.5 °C
60 | GGACCCGAAAGGGATCC ((((((....))).))) | -20.8 kcal/mol | 54.2 °C
61 | GGACCCGAAAGGGGATCC ((((((....)))..))) | -14.8 kcal/mol | 51.4 °C
62 | GGACCCGAAAGGGTATCC ((((((....)))..))) | -11 kcal/mol | 38.9 °C
63 | GGACCCGGAAACAGGTCC (((((.(....).))))) | -39.7 kcal/mol | 49.4 °C
64 | GGACCCGGAAACGGATCC (((.(((....))).))) | -38.5 kcal/mol | 49.8 °C
65 | GGACCCTCGAAAGAGTCC (((..(((....)))))) | -16.3 kcal/mol | 35.9 °C
66 | GGACCGGGAAACCGACCC ((..(((....)))..)) | -18 kcal/mol | 31.1 °C
67 | GGACCGTCGAAAGACTCC (((..(((....)))))) | -12.9 kcal/mol | 30.7 °C
68 | GGACCTCCGAAAGGATCC (((..(((....)))))) | -13.3 kcal/mol | 28.7 °C
